In ChEMBL document CHEMBL1135620, “Cyclosporins: structure-activity relationships for the inhibition of the human FPR1 formylpeptide receptor” (J Med Chem, 2002):

The compounds below were run against T1, fMet-Leu-Phe receptor (Homo sapiens, UniProt P21462) (assay: Inhibitory activity against human formylpeptide receptor (FPR) of human leukemia HL-60 cells).
T1 sequence (P21462 whole entry): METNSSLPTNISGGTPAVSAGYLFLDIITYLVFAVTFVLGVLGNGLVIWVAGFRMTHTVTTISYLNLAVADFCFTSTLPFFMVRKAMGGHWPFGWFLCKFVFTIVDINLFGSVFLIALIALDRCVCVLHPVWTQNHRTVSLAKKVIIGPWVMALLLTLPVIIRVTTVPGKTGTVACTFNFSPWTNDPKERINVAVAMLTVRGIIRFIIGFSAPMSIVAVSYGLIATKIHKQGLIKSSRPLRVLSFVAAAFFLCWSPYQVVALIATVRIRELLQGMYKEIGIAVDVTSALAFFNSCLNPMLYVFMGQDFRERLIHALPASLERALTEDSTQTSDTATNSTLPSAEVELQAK
Assay type: cell-based
Procedure, shortened: (§1)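 HL-60 cells differentiated 48 h with 0.2 mM dibutyryl cAMP, washed, then treated with 5 μM cytochalasin B (5–10 min, 37 °C). Stimulated 10 min with 30 nM f-MLF. N-acetyl-β-D-glucosaminidase release read at 410 nm on p-nitrophenyl substrate after spontaneous-release subtraction. Duplicate wells; IC20/IC50 as mean ± SD of independent experiments.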

| SMILES | IC50 [µM] |
| --- | --- |
| C/C=C/C[C@@H](C)[C@@H](O)[C@H]1C(=O)N[C@@H](CC)C(=O)N(C)CC(=O)N(C)[C@@H](CC(C)C)C(=O)N[C@@H](C(C)C)C(=O)N(C)[C@@H](CC(C)C)C(=O)N[C@@H](C)C(=O)N[C@H](C)C(=O)N(C)[C@@H](CC(C)C)C(=O)N[C@@H](CC(C)C)C(=O)N(C)[C@@H](C(C)C)C(=O)N1C | 9.2 |
| C/C=C/C[C@@H](C)[C@@H](O)[C@H]1C(=O)N[C@@H](CC)C(=O)N(C)CC(=O)N(C)[C@@H](CC(C)C)C(=O)N[C@@H](C(C)C)C(=O)N(C)[C@@H](CC(C)C)C(=O)N[C@@H](C)C(=O)N[C@H](C)C(=O)N(C)[C@@H](CC(C)C)C(=O)N(C)[C@@H](CC(C)C)C(=O)N[C@@H](C(C)C)C(=O)N1C | > 10 |

The compounds below were run against T2, fMet-Leu-Phe receptor (Homo sapiens) (UniProt P21462) (assay: Inhibitory activity against Human formylpeptide receptor (FPR) of human leukemia HL-60 cells).
T2 sequence (whole entry): T1 sequence (P21462 whole entry)
Assay type: cell-based
Procedure, shortened: as §1

| SMILES | IC20 [µM] |
| --- | --- |
| C/C=C/C[C@@H](C)[C@@H](O)[C@H]1C(=O)N[C@@H](CCC)C(=O)N(C)CC(=O)N(C)[C@H](CC(C)C)C(=O)N[C@@H](CCC)C(=O)N(C)[C@H](CC(C)C)C(=O)NC(C)C(=O)N[C@H](C)C(=O)N(C)[C@@H](CC(C)C)C(=O)N(C)[C@@H](CC(C)C)C(=O)N(C)[C@@H](C(C)C)C(=O)N1C (stereo not given in full) | 0.2 |
| C/C=C/C[C@@H](C)[C@@H](O)[C@H]1C(=O)N[C@@H](C(C)C)C(=O)N(C)CC(=O)N(C)[C@H](CC(C)C)C(=O)N[C@H](C(C)C)C(=O)N(C)[C@H](CC(C)C)C(=O)N[C@@H](C)C(=O)N[C@H](C)C(=O)N(C)[C@@H](CC(C)C)C(=O)N[C@@H](CC(C)C)C(=O)N(C)[C@@H](C(C)C)C(=O)N1C | 1.4 |
| CC[C@@H]1NC(=O)[C@H](C2CCCCC2C)N(C)C(=O)[C@H](C(C)C)N(C)C(=O)[C@H](CC(C)C)N(C)C(=O)[C@H](CC(C)C)N(C)C(=O)[C@@H](C)NC(=O)[C@@H](C)NC(=O)[C@@H](CC(C)C)N(C)C(=O)[C@@H](C(C)C)NC(=O)[C@@H](CC(C)C)N(C)C(=O)CN(C)C1=O (stereo not given in full) | > 10 |
| C/C=C/C[C@@H](C)[C@@H](O)[C@H]1C(=O)N[C@@H]([C@@H](C)O)C(=O)NCC(=O)N(C)[C@H](CC(C)C)C(=O)N[C@@H](CC(C)C)C(=O)N(C)[C@H](CC(C)C)C(=O)N[C@@H](C)C(=O)N[C@](O)(C(C)C)C(=O)N(C)[C@@H](CC(C)C)C(=O)N[C@@H](CC(C)C)C(=O)N(C)[C@@H](C(C)C)C(=O)N1C | 0.13 |
| C/C=C/C[C@@H](C)[C@@H](O)[C@H]1C(=O)N[C@@H](CCC)C(=O)N(C)CC(=O)N(C)[C@H](CC(C)C)C(=O)N[C@H](C(C)C)C(=O)N(C)[C@H](CC(C)C)C(=O)N[C@@H](C)C(=O)N[C@H](C)C(=O)N[C@@H](CC(C)C)C(=O)N(C)[C@@H](CC(C)C)C(=O)N(C)[C@@H](C(C)C)C(=O)N1C | 2.1 |
| C/C=C/C[C@@H](C)[C@@H](O)[C@H]1C(=O)N[C@@H](CC)C(=O)N(C)CC(=O)N(C)[C@H](CC(C)C)C(=O)N[C@H](C(C)C)C(=O)N[C@@H](CC(C)C)C(=O)N[C@@H](C)C(=O)N[C@H](C)C(=O)N(C)[C@@H](CC(C)C)C(=O)N[C@@H](CC(C)C)C(=O)N(C)[C@@H](C(C)C)C(=O)N1C | 0.37 |
| C/C=C/C[C@@H](C)[C@@H](O)[C@H]1C(=O)N[C@@H]([C@@H](C)O)C(=O)N(C)CC(=O)N(C)[C@H](CC(C)C)C(=O)N[C@H](C(C)C)C(=O)N(C)[C@H](CC(C)C)C(=O)N[C@@H](C)C(=O)N[C@H](C)C(=O)N(C)[C@@H](CC(C)C)C(=O)N(C)[C@@H](CC(C)C)C(=O)N[C@@H](C(C)C)C(=O)N1C | 6.4 |
| C/C=C/C[C@@H](C)[C@@H](O)[C@H]1C(=O)N[C@@H]([C@@H](C)O)C(=O)N(C)CC(=O)N[C@@H](C(C)C)C(=O)N[C@H](C(C)C)C(=O)N(C)[C@H](CC(C)C)C(=O)N[C@@H](C)C(=O)N[C@H](C)C(=O)N(C)[C@@H](CC(C)C)C(=O)N(C)[C@@H](CC(C)C)C(=O)N(C)[C@@H](C(C)C)C(=O)N1C | > 10 |
| C/C=C/C[C@@H](C)[C@@H](O)[C@H]1C(=O)N[C@@H](CC)C(=O)NCC(=O)N(C)[C@H](CC(C)C)C(=O)N[C@H](C(C)C)C(=O)N(C)[C@H](CC(C)C)C(=O)N[C@@H](C)C(=O)N[C@H](CO)C(=O)N(C)[C@@H](CC(C)C)C(=O)N(C)[C@@H](CC(C)C)C(=O)N(C)[C@@H](C(C)C)C(=O)N1C | 1.9 |
| C/C=C/C[C@@H](C)[C@@H](O)[C@H]1C(=O)N[C@@H]([C@@H](C)O)C(=O)N(C)CC(=O)N(C)[C@H](CC(C)C)C(=O)N[C@@H](C(C)C)C(=O)N(C)[C@H](CC(C)C)C(=O)N[C@@H](C)C(=O)N[C@](O)(C(C)C)C(=O)N(C)[C@@H](CC(C)C)C(=O)N[C@@H](CC(C)C)C(=O)N(C)[C@@H](C(C)C)C(=O)N1C | 0.93 |

Further lines, results first:

| IC20 [µM] | SMILES |
| --- | --- |
| 0.09 | C/C=C/C[C@@H](C)[C@@H](O)[C@H]1C(=O)N[C@@H]([C@@H](C)O)C(=O)N(C)CC(=O)N(C)[C@H](CC(C)C)C(=O)N[C@@H]([C@@H](C)CC)C(=O)N(C)[C@H](CC(C)C)C(=O)N[C@@H](C)C(=O)N[C@H](C)C(=O)N(C)[C@@H](CC(C)C)C(=O)N(C)[C@@H](CC(C)C)C(=O)N(C)[C@@H](C(C)C)C(=O)N1C |
| > 10 | CC/C=C/C[C@@H](C)[C@@H](O)[C@H]1C(=O)N[C@@H](CC)C(=O)N(C)[C@@H](Cc2ccccc2)C(=O)N(C)[C@H](CC(C)C)C(=O)N[C@H](C(C)C)C(=O)N(C)[C@H](CC(C)C)C(=O)N[C@@H](C)C(=O)N[C@H](C)C(=O)N(C)[C@@H](CC(C)C)C(=O)N(C)[C@@H](CC(C)C)C(=O)N(C)[C@@H](C(C)C)C(=O)N1C |
| > 10 | CC/C=C/C[C@@H](C)[C@@H](O)[C@H]1C(=O)N[C@@H](CC)C(=O)N(C)CC(=O)N(C)[C@H](CC(C)C)C(=O)N[C@H](C(C)C)C(=O)N(C)[C@@H](C)C(=O)N[C@@H](C)C(=O)N[C@H](C)C(=O)N(C)[C@@H](CC(C)C)C(=O)N(C)[C@@H](CC(C)C)C(=O)N(C)[C@@H](C(C)C)C(=O)N1C |
| > 10 | C/C=C/C[C@@H](C)[C@@H](O)[C@H]1C(=O)N[C@@H](CC)C(=O)N(C)CC(=O)N[C@@H](C(C)C)C(=O)N[C@H](C(C)C)C(=O)N(C)[C@H](CC(C)C)C(=O)N[C@@H](C)C(=O)N[C@H](C)C(=O)N(C)[C@@H](CC(C)C)C(=O)N(C)[C@@H](CC(C)C)C(=O)N(C)[C@@H](C(C)C)C(=O)N1C |
| 1.7 | CC/C=C/C[C@@H](C)[C@@H](O)[C@H]1C(=O)N[C@@H](CC)C(=O)N(C)CC(=O)N(C)[C@@H](CC(C)(C)O)C(=O)N[C@H](C(C)C)C(=O)N(C)[C@H](CC(C)C)C(=O)N[C@@H](C)C(=O)N[C@H](C)C(=O)N(C)[C@@H](CC(C)C)C(=O)N(C)[C@@H](CC(C)C)C(=O)N(C)[C@@H](C(C)C)C(=O)N1C |
| 1.44 | CC/C=C/C[C@@H](C)[C@@H](O)[C@H]1C(=O)N[C@@H](CC)C(=O)N(C)CC(=O)N(C)[C@@H](C(C)C)C(=O)N[C@H](C(C)C)C(=O)N(C)[C@H](CC(C)C)C(=O)N[C@@H](C)C(=O)N[C@H](C)C(=O)N(C)[C@@H](CC(C)C)C(=O)N(C)[C@@H](CC(C)C)C(=O)N(C)[C@@H](C(C)C)C(=O)N1C |
| 2.6 | CC/C=C/C[C@@H](C)[C@@H](O)[C@H]1C(=O)N[C@@H](CCC)C(=O)N(C)CC(=O)N(C)[C@H](CC(C)C)C(=O)N[C@H](C(C)C)C(=O)N(C)[C@H](CC(C)C)C(=O)N[C@@H](C)C(=O)N[C@H](C)C(=O)N(C)[C@@H](CC(C)C)C(=O)N(C)[C@@H](CC(C)C)C(=O)N(C)[C@@H](C(C)C)C(=O)N1C |
| 4 | CC/C=C/C[C@@H](C)[C@@H](O)[C@H]1C(=O)N[C@@H](CC)C(=O)N(C)CC(=O)N(C)[C@@H](Cc2ccccc2)C(=O)N[C@H](C(C)C)C(=O)N(C)[C@H](CC(C)C)C(=O)N[C@@H](C)C(=O)N[C@H](C)C(=O)N(C)[C@@H](CC(C)C)C(=O)N(C)[C@@H](CC(C)C)C(=O)N(C)[C@@H](C(C)C)C(=O)N1C |
| 8.1 | C/C=C/C[C@@H](C)[C@@H](O)[C@H]1C(=O)N[C@@H](CCC)C(=O)N(C)CC(=O)N(C)[C@H](CC(C)C)C(=O)N[C@H](C(C)C)C(=O)N[C@@H](CC(C)C)C(=O)N[C@@H](C)C(=O)N[C@H](C)C(=O)N(C)[C@@H](CC(C)C)C(=O)N(C)[C@@H](CC(C)C)C(=O)N(C)[C@@H](C(C)C)C(=O)N1C |
| 2.8 | C/C=C/C[C@@H](C)[C@@H](O)[C@H]1C(=O)N[C@@H](CC)C(=O)N(C)CC(=O)N[C@@H]([C@@H](C)CC)C(=O)N[C@H](C(C)C)C(=O)N(C)[C@H](CC(C)C)C(=O)N[C@@H](C)C(=O)N[C@H](C)C(=O)N(C)[C@@H](CC(C)C)C(=O)N(C)[C@@H](CC(C)C)C(=O)N(C)[C@@H](C(C)C)C(=O)N1C |
| 0.66 | C/C=C/C[C@@H](C)[C@@H](O)[C@H]1C(=O)N[C@@H](CCC)C(=O)N(C)CC(=O)N(C)[C@H](CC(C)C)C(=O)N[C@H](C(C)C)C(=O)N(C)[C@H](CC(C)C)C(=O)N[C@@H](C)C(=O)N[C@H](C)C(=O)N(C)[C@@H](CC(C)C)C(=O)N[C@@H](CC(C)C)C(=O)N(C)[C@@H](C(C)C)C(=O)N1C |
| 2.2 | CC/C=C/C[C@@H](C)[C@@H](O)[C@H]1C(=O)N[C@@H]([C@@H](C)O)C(=O)N(C)CC(=O)N(C)[C@H](CC(C)C)C(=O)N[C@H](C(C)C)C(=O)N(C)[C@H](CC(C)C)C(=O)N[C@@H](C)C(=O)N[C@H](C)C(=O)N(C)[C@@H](CC(C)C)C(=O)N(C)[C@@H](CC(C)C)C(=O)N(C)[C@@H](C(C)C)C(=O)N1C |
| 3.8 | C/C=C/C[C@@H](C)[C@@H](O)[C@H]1C(=O)N[C@@H](CC)C(=O)N(C)CC(=O)N(C)[C@H](CC(C)C)C(=O)N[C@H](C(C)C)C(=O)N(C)[C@H](CC(C)C)C(=O)N[C@@H](C)C(=O)N[C@H](C)C(=O)N(C)[C@@H](CC(C)C)C(=O)N(C)[C@@H](CC(C)C)C(=O)N[C@@H](C(C)C)C(=O)N1C |
